procasp7 counter = activates human procaspase-7, counter-screen for procaspase-3 activators. recombinant procaspase-7, Ac-DEVD-pNA absorbance 405 nm; D23A/D198A/D206A triple mutant, cannot self-cleave; scale: DMSO 0, 5 µM enzyme 100. activation, % at 8.5 µM. actives 0.093% (n = 330,000). AID 463210;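 active means percent activation above the screen-wide mean plus 3 SD, cut at about 25% in these data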
Target sequence (P55210 whole entry D23A/D198A/D206A): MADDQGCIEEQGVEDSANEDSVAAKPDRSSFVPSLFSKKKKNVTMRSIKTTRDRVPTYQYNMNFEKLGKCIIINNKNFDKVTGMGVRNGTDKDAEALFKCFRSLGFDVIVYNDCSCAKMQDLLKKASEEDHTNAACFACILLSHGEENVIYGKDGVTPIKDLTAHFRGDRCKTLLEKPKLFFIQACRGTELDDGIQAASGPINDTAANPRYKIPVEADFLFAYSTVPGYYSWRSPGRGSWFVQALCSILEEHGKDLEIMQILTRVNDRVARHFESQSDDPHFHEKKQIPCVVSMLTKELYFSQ
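buffer or medium = Zinc-free HEPES/NaCl buffer, pH 7.4 | material = Procaspase-7 triple mutant (PC-7 D3A) | input = 2 µM procaspase-7 mutant as dispensed | signal = Epi-absorbance of released pNA at 405 nm, two timepoints | timing = 1 h preincubation, 2 h reaction | replicates = singlicate compound testing | evaluation = % activation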
ASAP1 inh = ASAP1 ArfGAP inhibition | actives 0.19% (n = 360,000) | inhibition, % at 16.5 µM | ASAP1-stimulated ARF1 GTP hydrolysis, GDP FP detection; in the data active means inhibition above about 25%;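 further: 0% = vehicle with enzyme and substrate and 100% = no enzyme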
proCasp3 act = activators of human procaspase-3 | P42574 | recombinant procaspase-3 D3A, Ac-DEVD-pNA absorbance 405 nm | AID 463141 | activation, % at 8.5 µM | actives 0.11% (n = 330,000);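 active means activation above the mean of all tested compounds plus 3 SD, cut at about 21% in these data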;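 further: 0% = DMSO alone and 100% = DMSO wells spiked with extra 5 µM PC-3 D3A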
Target sequence (P42574 whole entry D9A/D28A/D175A): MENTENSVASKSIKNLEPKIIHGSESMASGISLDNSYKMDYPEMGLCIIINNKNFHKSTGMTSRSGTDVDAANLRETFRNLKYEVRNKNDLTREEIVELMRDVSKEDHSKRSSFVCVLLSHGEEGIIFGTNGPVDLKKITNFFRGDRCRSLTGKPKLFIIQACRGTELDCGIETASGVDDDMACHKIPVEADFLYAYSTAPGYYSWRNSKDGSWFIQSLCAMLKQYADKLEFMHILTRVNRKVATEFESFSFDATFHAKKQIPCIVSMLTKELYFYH
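System: Procaspase-3 D3A mutant. Medium: Zinc-free 300 mM NaCl, 50 mM HEPES, 0.01% Triton X-100. Schedule: 1 h preincubation plus 2 h reaction at 25 °C. Measured by: 405 nm absorbance of p-nitroaniline, reads at 0 and 120 min. Read-out: percent activation relative to control range.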
Yeast superoxide = lowers age-related superoxide in aged yeast cells | S. cerevisiae aged cells, superoxide DHE fluorescence; active compounds read low | superoxide response (% of plate mean), % at 10 µM | actives 0.18% (n = 330,000);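 active means superoxide response under a set limit, about three screen SD below normal, cut at about 65% in these data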;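 further: yeast aged for seven days with compound at 30 °C before DHE staining; 100% = average MFI of all compound-treated wells on the plate with controls excluded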
LANA-H2B inh = blocks KSHV LANA binding to histone H2A/H2B; AID 2629; actives 0.6% (n = 320,000); cell-free LANA-H2A/H2B peptide, fluorescence polarization; Q9QR71; inhibition, % (no concentration beside the values); in the data active means inhibition mostly above about 10%, no sharp cut-off; inactive means mostly below about 6.7%
ARFGAP1 inh = rat ARFGAP1 inhibition | Arfgap1-stimulated ARF1 GTP hydrolysis, GDP FP detection | inhibition, % at 16.5 µM | actives 0.26% (n = 360,000);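 active means inhibition above a per-plate limit, mean inhibition of low control wells plus 3 SD, cut at about 25% in these data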;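 further: 0% = DMSO wells with enzyme and 100% = wells lacking Arfgap1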
Target sequence (Q62848 1-136 limits assumed): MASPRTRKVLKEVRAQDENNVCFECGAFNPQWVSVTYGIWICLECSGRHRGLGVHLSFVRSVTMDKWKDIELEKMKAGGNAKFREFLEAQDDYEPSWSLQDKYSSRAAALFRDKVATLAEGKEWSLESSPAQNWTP
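Material: rat Arfgap1 GAP domain (His6, aa 1-136), purified enzyme. Also added: human ARF1(Δ1-17)-GTP substrate. Compound dosing: 16.5 µM single point, 1.26% DMSO. Timing: enzyme reaction 120 min at 25 °C after 20 min preincubation. Signal: GDP detection by fluorescence polarization. Read-out basis: percent inhibition of GAP-stimulated GDP formation, scaled between DMSO and no-Arfgap1 medians.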
CR mimetic CP = yeast aging superoxide inhibition, cherry pick confirmation; shares compounds with Yeast superoxide; S. cerevisiae aging, superoxide DHE fluorescence; active compounds read low; superoxide response (% of plate), % at 10 µM; actives 1% (n = 850); AID 434994;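 active means superoxide signal below 65% of the plate average of sample wells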;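 further: cells aged with compound for 7 days at 30 degrees C before staining; 100% equals mean DHE fluorescence of all compound wells on the plate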
DHE fluor count = counter-screen for compounds affecting DHE oxidation and fluorescence in yeast. shares compounds with Yeast superoxide. 850 tested, under 10 active. fluorescence response, % at 10 µM. S. cerevisiae BY4741, flow cytometry; active compounds read low;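 active means fluorescence response below 15%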;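 further: percent of the mean fluorescence averaged over all compound wells on the plate; lower means stronger quenching of DHE signal or ROS scavenging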
Starred values were filed as active, the others as inactive; / = no result shown. Compounds with a hit are over-represented: about 1.2% of the library has one in this group of screens.

SMILES | procasp7 counter | ASAP1 inh | proCasp3 act | Yeast superoxide | LANA-H2B inh | ARFGAP1 inh | CR mimetic CP | DHE fluor count
CCc1ccc(NC(=O)CSc2nnc(-c3ccco3)o2)cc1 | 0 | 5 | 0 | 65* | 2 | 1 | 88 | 92
COc1ccc(CNC(=O)C2CCN(S(=O)(=O)N3CCC4(CC3)OCCO4)CC2)c(OC)c1 | 2 | 14 | 2 | 63* | -2 | 2 | 112 | 132
CC(C)N1C(=O)C2(OCCCO2)c2cc(Br)ccc21 | 1 | -4 | 0 | 60* | 0 | 1 | 122 | 110
COc1ccc(C2=C(C=O)Cc3ccccc3O2)cc1 | 1 | 3 | 4 | 79 | 2 | 12 | / | /
CCC(C)NC(=O)C1CCN(S(=O)(=O)c2ccc3[nH]c(=O)ccc3c2)CC1 (stereo not drawn) | -3 | 0 | -3 | 125 | -4 | -6 | / | /
C=CCN1CCc2nc(N)sc2CC1 | / | -2 | / | / | / | 0 | / | /
O=C(Nc1ccc2ccccc2c1)OC1CCS(=O)(=O)C1 (stereo not drawn) | / | -11 | / | / | / | 2 | / | /
O=C(O)c1ccc(Cl)c(S(=O)(=O)Nc2cccc(C(=O)Nc3cccc(C(F)(F)F)c3)c2)c1 | 4 | 0 | 3 | 96 | 70* | 10 | / | /
Cc1nc2ccc(NC3=NCCCCC3)cc2s1 | -25 | -2 | -14 | 89 | 6 | 9 | / | /
COc1cc([N+](=O)[O-])ccc1NC(=O)NCC1CCN(Cc2ccc(Cl)cc2)CC1 | 3 | -2 | -17 | 30* | -2 | -16 | 104 | 111
Cc1ccc(NC(=O)c2nc(C)n(-c3ccc([N+](=O)[O-])cc3)n2)cc1 | 2 | / | 3 | 125 | 5 | / | / | /
CCOC(=O)C1(CCCc2ccccc2)CCN(C(=O)c2cncs2)CC1 | 3 | -17 | -4 | 106 | 4 | -1 | / | /
CCOC(=O)c1cnc2c(F)ccc(F)c2c1Sc1ccccc1 | 2 | 6 | -5 | 62* | 2 | -10 | 86 | 111
COc1ccc(-c2ccc(=O)n(Cc3cccc(Cl)c3)n2)cc1 | 2 | 1 | -8 | 55* | 1 | 10 | 90 | 89
COc1cc2c(cc1OC)C(c1cccc(Cl)c1)CC(=O)N2 (stereo not drawn) | / | 3 | / | 98 | -1 | 5 | / | /
Cc1ccc(NC2=NCCC2)cc1Cl | -2 | 4 | 5 | 65* | -1 | -5 | 91 | 100
CCN(CC)S(=O)(=O)N1CCC(C(=O)NC2CCCC2)CC1 | 12 | 0 | -2 | 64* | -5 | 3 | 119 | 117
CCOC(=O)c1sc(N(Cc2ccccc2)C(=O)COC(=O)c2ccccc2O)nc1C | 0 | 2 | 2 | 90 | -5 | 3 | / | /
CC(C)CNc1ncnc2c1ncn2[C@H]1CN(Cc2ccc(-c3ccccc3)cc2)C[C@@H](CO)O1 | / | 8 | / | / | / | 5 | / | /
COc1ccc2cc(C(=O)N/N=C/c3sc4ccccc4c3O)ccc2c1 | 6 | 9 | 5 | 103 | -7 | -1 | / | /
COC(=O)C1=C(C)N(Cc2ccc(C(F)(F)F)cc2)C(=NCc2ccccc2C(F)(F)F)NC1c1ccc(C(F)(F)F)cc1 (stereo not drawn) | / | 0 | / | / | / | 20 | / | /
CCC(CO)Oc1cc(NCc2ccc(Cl)cc2)c2ncn(C(C)C)c2c1 (stereo not drawn) | 12 | -4 | 5 | 92 | 0 | 7 | / | /
CCN(CC(=O)NCc1ccc(F)cc1)C(=O)/C=C/c1ccc(S(=O)(=O)N(CC)CC)cc1 | -2 | -7 | -2 | 96 | -4 | -5 | / | /
COc1ccccc1NC1=C(N2CCCCC2)C(=O)c2ccccc2C1=O | -26 | / | -15 | 134 | 2 | / | / | /
COc1ccc(/C=N/NC(=O)CCN2CCN(c3ccccc3)CC2)c(OC)c1OC | 5 | 8 | -1 | 62* | -2 | 12 | 108 | 106
SMILES | procasp7 counter | ASAP1 inh | proCasp3 act | Yeast superoxide | LANA-H2B inh | ARFGAP1 inh | CR mimetic CP | DHE fluor count
CCn1c(=O)cc(OCC(=O)NCCCN2CCC(C)CC2)c2ccccc21 | 7 | 4 | 6 | 94 | 1 | 0 | / | /
O=C(CC1C[C@H](C(=O)N2CCOCC2)[C@@]2(CCC3CCCC3)c3[nH]c4ccccc4c3CCN2C1=O)NCc1cccc(C(F)(F)F)c1 (stereo partly drawn) | / | 9 | / | / | / | 7 | / | /
Cc1cc(Br)ccc1NC(=O)CN1CCN(c2ccccn2)CC1 | -3 | -2 | 5 | 106 | -5 | 9 | 96 | 91
COc1cc(C)c(Br)cc1S(=O)(=O)N1CCCC1 | 5 | 5 | -2 | 102 | 1 | -6 | 100 | 95
Cc1cc(-c2n[nH]c(=S)n2Cc2ccco2)nn1C | -6 | -2 | -14 | 65* | 2 | -5 | 102 | 98
COc1ccc(-c2oc(=O)c3cc(OC)c(OC)cc3c2-c2cc(F)cc(OC)c2)cc1 | 8 | 3 | -2 | 102 | -3 | 4 | / | /
Cc1ccc2c(c1)c1c(n2CC(O)CN2CCOCC2)CCCC1 (stereo not drawn) | 4 | / | 2 | 82 | 3 | / | / | /
CCN(CC)c1ccc2c(O)cc(=O)oc2c1 | -6 | 0 | -5 | 84 | 5 | -5 | / | /
C=CC[C@H](CC(=O)N(CCO)Cc1ccccc1)C(=O)N[C@H](C)COC(=O)[C@@H](CC=C)Cc1ccc(F)cc1 | -2 | 5 | 1 | 100 | 1 | -2 | / | /
O=C(CN1CCN(c2ccccn2)CC1)Nc1cccc(C(F)(F)F)c1 | 0 | -5 | -1 | 105 | 1 | 5 | 98 | 90
CCOc1ccc(NC(=O)CN2CCN(CC(=O)Nc3ccccc3OC)CC2)cc1 | -2 | -2 | 5 | 92 | -1 | -2 | / | /
CN(C(=O)COc1ccc(Cl)cc1Br)C1CCCCC1 | 1 | 3 | 1 | 93 | 53* | 6 | / | /
O=C(N[C@H]1CC[C@H](CCNC(=O)C2CC2)O[C@@H]1CO)c1ccccn1 | / | 12 | / | / | / | 7 | / | /
Cc1nn(-c2ccccc2)c(N2CCCC2)c1/C=N/Nc1ccc(S(N)(=O)=O)cc1[N+](=O)[O-] | -3 | -4 | 4 | 60* | 4 | -8 | 93 | 101
OC(c1ccc(CN2CCCCC2)cc1)c1ncc(-c2ccccc2)[nH]1 (stereo not drawn) | / | -6 | / | / | / | -5 | / | /
CSc1ccccc1NC(=O)CN1CCN(c2ccccn2)CC1 | -2 | -5 | -4 | 97 | 0 | 8 | 99 | 101
